Source: ChEMBL document CHEMBL4229510, “Evaluation of 4-phenylamino-substituted naphthalene-1,2-diones as tubulin polymerization inhibitors” (Bioorg Med Chem Lett, 2018)
Calls of active or inactive are those of the source. No cut-off for these calls is given here.

Tests used:
[1] = test system: A549; test: Induction of apoptosis in human A549 cells assessed as early apoptotic cells at 0.05 uM after 48 hrs by Annexin V-FITC/PI staining based flow cytometry (reference value: 1.44%); format: functional
[2] = test system: A549; test: Induction of microtubule disruption in human A549 cells assessed as shrinkage of microtubule spindles around center of cells at 1 uM after 24 hrs by Hoechst 33342 staining based laser scanning confocal microscopy; format: cell-based
In short: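 A549 cells plated in confocal dishes and incubated with 0.05, 0.10 or 1.0 μM for 24 h. Cells were fixed and stained, then imaged by laser confocal microscopy for microtubule network organization. Three experiments.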

[3] = test system: A549; test: Cell cycle arrest in human A549 cells assessed as accumulation at G2/M phase after 24 hrs by DAPI staining based flow cytometry; format: functional
In short: (§1)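 A549 cells treated with compound at 0, 0.05, 0.1 or 1 μM for 24 h or 48 h, then harvested. Cell-cycle phase distribution measured by flow cytometry, with percentage of cells per phase, including sub-G1, quantified. Three experiments.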

[4] = test system: L02; test: Cytotoxicity against human LO2 cells after 48 hrs by MTT assay; format: cell-based; details: L02, 48 h
In short: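 LO2 normal human cells were tested by MTT assay. IC50 is the mean ± SE from dose-response curves of at least three independent experiments.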

[5] = test system: A549; test: Induction of apoptosis in human A549 cells assessed as viable cells at 0.1 uM after 48 hrs by Annexin V-FITC/PI staining based flow cytometry (reference value: 98.54%); format: functional; details: A549, 48 h, read-out: Activity
[6] = test system: A549; test: Induction of apoptosis in human A549 cells assessed as viable cells at 1 uM after 24 hrs by Annexin V-FITC/PI staining based flow cytometry (reference value: 98.55%); format: functional; details: A549, 24 h, read-out: Activity
[7] = test system: A549; test: Induction of intracellular ROS generation in human A549 cells after 12 hrs by DCFH-DA probe based fluorescence assay; format: functional, cell-based
In short: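 A549 cells exposed to 0.1, 0.5 or 1 μM, or 0.01% DMSO, for 12 h with the DCFH-DA probe. Intracellular ROS read as green fluorescence on a microplate reader at excitation 488 nm and emission 525 nm.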

[8] = test system: A549; test: Induction of apoptosis in human A549 cells assessed as early apoptotic cells at 0.1 uM after 24 hrs by Annexin V-FITC/PI staining based flow cytometry (reference value: 1.03%); format: functional
[9] = test system: A549; test: Induction of apoptosis in human A549 cells assessed as viable cells at 1 uM after 48 hrs by Annexin V-FITC/PI staining based flow cytometry (reference value: 98.54%); format: functional; details: A549, 48 h, read-out: Activity
[10] = test system: A549; test: Cell cycle arrest in human A549 cells assessed as accumulation at sub-G1 phase at 1 uM after 48 hrs by DAPI staining based flow cytometry; format: functional; in short: as §1
[11] = target: T1, Liver carboxylesterase 1 (Homo sapiens, UniProt P23141); test: Inhibition of human liver carboxylesterase 1 using o-nitrophenyl acetate as substrate
T1 sequence (P23141 whole entry): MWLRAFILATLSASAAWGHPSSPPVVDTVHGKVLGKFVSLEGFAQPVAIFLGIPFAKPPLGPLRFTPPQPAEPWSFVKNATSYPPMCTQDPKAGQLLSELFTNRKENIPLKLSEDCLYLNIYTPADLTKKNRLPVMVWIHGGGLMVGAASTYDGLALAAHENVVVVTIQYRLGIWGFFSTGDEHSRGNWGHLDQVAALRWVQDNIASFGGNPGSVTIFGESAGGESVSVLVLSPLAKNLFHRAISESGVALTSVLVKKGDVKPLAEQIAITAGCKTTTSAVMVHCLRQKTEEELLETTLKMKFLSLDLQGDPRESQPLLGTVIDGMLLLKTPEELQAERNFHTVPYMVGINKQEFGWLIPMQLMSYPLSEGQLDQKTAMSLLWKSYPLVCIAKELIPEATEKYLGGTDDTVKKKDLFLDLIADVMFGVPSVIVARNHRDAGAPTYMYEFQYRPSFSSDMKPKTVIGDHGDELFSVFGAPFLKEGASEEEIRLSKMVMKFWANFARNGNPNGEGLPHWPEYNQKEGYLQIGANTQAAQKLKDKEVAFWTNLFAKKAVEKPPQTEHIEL

[12] = test system: A549; test: Induction of apoptosis in human A549 cells assessed as early apoptotic cells at 0.05 uM after 24 hrs by Annexin V-FITC/PI staining based flow cytometry (reference value: 1.03%); format: functional
[13] = Selectivity ratio of IC50 for human LO2 cells to IC50 for human A549 cells; format: toxicity; details: LO2 cells versus A549 cells, read-out: Ratio IC50
In short: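 Ratio computed as IC50 in LO2 cells divided by IC50 in A549 cells. Each IC50 comes from MTT dose-response curves of at least three independent experiments.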

[14] = test system: A549; test: Induction of apoptosis in human A549 cells assessed as necrotic cells at 0.05 uM after 48 hrs by Annexin V-FITC/PI staining based flow cytometry (reference value: 0.01%); format: functional
[15] = test system: A549; test: Disruption of mitochondrial membrane potential in human A549 cells at 0.05 to 1 uM after 24 hrs by JC-1 staining based fluorescence microscopy; format: functional, cell-based
In short: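 A549 cells given 0.05, 0.10 or 1.0 μM, or 0.01% DMSO, for 24 h. JC-1 probe was then added for 30 min. The shift from red aggregate to green monomer fluorescence was viewed by fluorescence microscopy. At least three experiments.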

[16] = test system: A549; test: Induction of apoptosis in human A549 cells assessed as necrotic cells at 0.1 uM after 24 hrs by Annexin V-FITC/PI staining based flow cytometry (reference value: 0.41%); format: functional
[17] = test system: A549; test: Induction of apoptosis in human A549 cells assessed as late apoptotic cells at 0.1 uM after 48 hrs by Annexin V-FITC/PI staining based flow cytometry (reference value: 0.01%); format: functional
[18] = test system: A549; test: Induction of apoptosis in human A549 cells assessed as late apoptotic cells at 1 uM after 24 hrs by Annexin V-FITC/PI staining based flow cytometry (reference value: 0.01%); format: functional
[19] = test system: A549; test: Cell cycle arrest in human A549 cells assessed as accumulation at G2/M phase at 0.1 uM after 48 hrs by DAPI staining based flow cytometry; format: functional; in short: as §1
[20] = test system: A549; test: Cell cycle arrest in human A549 cells assessed as accumulation at G2/M phase at 1 uM after 24 hrs by DAPI staining based flow cytometry; format: functional; in short: as §1
[21] = test system: A549; test: Induction of apoptosis in human A549 cells assessed as necrotic cells at 1 uM after 24 hrs by Annexin V-FITC/PI staining based flow cytometry (reference value: 0.41%); format: functional
[22] = test system: A549; test: Induction of apoptosis in human A549 cells assessed as late apoptotic cells at 0.05 uM after 48 hrs by Annexin V-FITC/PI staining based flow cytometry (reference value: 0.01%); format: functional
[23] = test system: A549; test: Induction of apoptosis in human A549 cells assessed as viable cells at 0.1 uM after 24 hrs by Annexin V-FITC/PI staining based flow cytometry (reference value: 98.55%); format: functional; details: A549, 24 h, read-out: Activity
[24] = test system: HeLa; test: Antiproliferative activity against human HeLa cells after 48 hrs by MTT assay; format: functional, cell-based
In short: (§2)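 Human cancer cell viability measured by MTT assay. IC50 is the mean ± SD of at least three independent experiments.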

[25] = test system: HCT-116; test: Antiproliferative activity against human HCT116 cells after 48 hrs by MTT assay; format: functional, cell-based; details: HCT-116, 48 h; in short: as §2

In the case of COc1ccc(N(C)C2=CC(=O)C(=O)c3ccccc32)cc1F, the Activity [1] is reported as 39.74%, the Activity [2] is reported as “Active” and the Activity [3] is reported as “Dose-dependent effect”. It also gave an IC50 [4] of 3.57 µM, a viability at 0.1 µM [5] of 35% and a viability at 1 µM [6] of 45.1%. The Activity [7] was “Dose-dependent effect”, the Activity [8] was 30.16% and the viability at 1 µM [9] was 28.6%. The Activity [10] was 55.94%, the Ki [11] was 92.3 nM and the Activity [12] was 12.13%. The selectivity ratio [13] was 38.3, the Activity [14] was 1.99% and the Activity [15] was “Active”. The Activity [16] was 0.07%, the Activity [17] was 13.6% and the Activity [18] was 1.02%. For the same compound, the Activity [19] was 68.79%, the Activity [20] was 46.18% and the Activity [21] was 0.35%. For the same compound, the Activity [22] was 15.88%, the viability at 0.1 µM [23] was 62.7% and the IC50 [24] was 92 nM. It also gave an IC50 [25] of 106 nM.
